The IC50 is the concentration that gives 50% inhibition.

Active and inactive are the calls of the source. No cut-off for these calls is given here.

From ChEMBL document CHEMBL1145351, “Squalene-derived flexible linkers for bioactive peptides” (Bioorg Med Chem Lett, 2007) come the findings set out here.

T1 sequence (P32245 whole entry): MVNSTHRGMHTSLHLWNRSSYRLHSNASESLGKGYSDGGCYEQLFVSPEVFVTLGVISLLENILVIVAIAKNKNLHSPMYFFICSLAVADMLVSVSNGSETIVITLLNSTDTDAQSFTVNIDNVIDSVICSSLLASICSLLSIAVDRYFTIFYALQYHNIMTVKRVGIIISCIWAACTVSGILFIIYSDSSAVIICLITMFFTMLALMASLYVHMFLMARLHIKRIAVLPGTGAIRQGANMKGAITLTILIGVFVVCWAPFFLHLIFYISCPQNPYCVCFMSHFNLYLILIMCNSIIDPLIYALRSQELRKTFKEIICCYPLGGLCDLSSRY

The first test addresses T1, Melanocortin receptor 4 (Homo sapiens, UniProt P32245). The test can be described thus: Displacement of Eu-NDP-alpha-MSH from human melanocortin 4 receptor expressed in HEK293 cells. It is filed as cell-based. In a few lines:
(§1)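 HEK293 cells overexpressing hMC4R, plated at 12,000 cells/well and grown 3 days. Incubated 40 min at 37 °C, washed 4 times in Tris-HCl/BSA/NaCl, then enhancement solution added for 30 min at 37 °C before time-resolved Eu read-out. IC50 averaged over n independent experiments, each in quadruplicate.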
As to `CC(C)C(O)CCC(C)C(O)CCC(C)C(O)CCC(OCCCCCCn1cc(CCCC(=O)N[C@@H](Cc2cnc[nH]2)C(=O)N[C@H](Cc2ccccc2)C(=O)N[C@@H](CCCN=C(N)N)C(=O)N[C@@H](Cc2c[nH]c3ccccc23)C(N)=O)nn1)C(C)CCC(O)C(C)CCC(O)C(C)C` (some centres not stated), the IC50 came to 3300 nM.
Consider `C#CCCCC(=O)N[C@@H](Cc1cnc[nH]1)C(=O)N[C@H](Cc1ccccc1)C(=O)N[C@@H](CCCNC(=N)N)C(=O)N[C@@H](Cc1c[nH]c2ccccc12)C(N)=O`, for which the IC50 stood at 900 nM.
Turning to `CC(C)C(O)CCC(C)C(O)CCC(C)C(CCC(O)C(C)CCC(O)C(C)CCC(OCCCCCCn1cc(CCCC(=O)N[C@@H](Cc2cnc[nH]2)C(=O)N[C@@H](Cc2ccccc2)C(=O)N[C@@H](CCCNC(=N)N)C(=O)N[C@@H](Cc2c[nH]c3ccccc23)C(N)=O)nn1)C(C)C)OCCCCCCn1cc(CCCC(=O)N[C@@H](Cc2cnc[nH]2)C(=O)N[C@@H](Cc2ccccc2)C(=O)NC(CCCNC(=N)N)C(=O)N[C@@H](Cc2c[nH]c3ccccc23)C(N)=O)nn1` (single isomer, unassigned), the IC50 came out at 400 nM.
Molecule `N=C(N)NCCC[C@H](NC(=O)C(Cc1ccccc1)NC(=O)[C@@H](N)Cc1cnc[nH]1)C(=O)N[C@@H](Cc1c[nH]c2ccccc12)C(=O)O` (stereo in doubt) yielded an IC50 of 1100 nM.

A further test deals with T1, Melanocortin receptor 4. The test is described as follows: Displacement of Eu-NDP-alpha-MSH from human melanocortin 4 receptor expressed in HEK293 cells at 1 pM to 10 uM. It counts as cell-based. An outline of the steps: as §1
Take `CC(C)C(O)CCC(C)C(O)CCC(C)C(O)CCC(OCCCCCCn1cc(CCCC(=O)N[C@@H](CO)C(N)=O)nn1)C(C)CCC(O)C(C)CCC(O)C(C)C` (some centres not stated): the result was inactive.
The same measure, in the same setting: in the case of `CC(C)C(O)CCC(C)C(O)CCC(C)C(CCC(O)C(C)CCC(O)C(C)CCC(OCCCCCCn1cc(CCCC(=O)N[C@@H](CO)C(N)=O)nn1)C(C)C)OCCCCCCn1cc(CCCC(=O)N[C@@H](CO)C(N)=O)nn1` (some centres not stated) it was “inactive”; in that of `C#CCCCC(=O)N[C@@H](CO)C(N)=O`, “inactive”.
